The inhibition is the relative decrease from the control value, in per cent.

Activity calls are given as the source filed them. The calls are words filed in the database; no cut-off is given here.

These results are taken from ChEMBL document CHEMBL3046895, “Molecular mechanism of enantioselective inhibition of acetolactate synthase by imazethapyr enantiomers” (J Agric Food Chem, 2010).

Common to all, as to assay type: protein assay
Assay [1] deals with T1, Acetolactate synthase (Zea mays) (UniProt Q41768+Q41769). The assay can be described thus: Inhibition of in vitro ALS activity in first leaf of the plant grew out Zea mays (maize) seedlings measured at 520 OD/ mg of protein/hr at 800 ug/L at 37 degC. Put shortly:
(§1)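 Maize seedlings were treated in vivo, once the first leaf emerged, with herbicide in distilled water at 0, 100, 200, 400 and 800 μg L-1. Uppermost-expanded leaves were harvested 24 h later. ALS was extracted, precipitated with 50% (NH4)2SO4 at 4 °C, and assayed with 30 mM pyruvate, TPP and FAD at pH 7 for 1 h at 37 °C. Acetoin was read at A520 and normalised to Coomassie protein.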

For assay [2], the target named is T1, Acetolactate synthase (Zea mays). The assay can be described thus: Inhibition of in vitro ALS activity in first leaf of the plant grew out Zea mays (maize) seedlings measured at 520 OD/ mg of protein/hr at 400 ug/L at 37 degC. In a few lines:
as §1

For assay [3] the target is unchanged. In words: Inhibition of in vitro ALS activity in first leaf of the plant grew out Zea mays (maize) seedlings measured at 520 OD/ mg of protein/hr at 200 ug/L at 37 degC. Put shortly:
as §1

For assay [4] the target is unchanged. In words: Inhibition of in vitro ALS activity of Zea mays (maize) at 25 mg/L at 37 degC. Put shortly: (§2)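 ALS came from uppermost-expanded leaves of 5-day maize seedlings, using a 50% (NH4)2SO4 pellet. Inhibitor was dried from acetone in the tubes at 0, 0.04, 0.2, 1, 5 and 25 mg L-1. The assay used 30 mM pyruvate, 1 mM MgCl2, 1 mM TPP, 20 μM FAD and 50 mM K-phosphate at pH 7, run for 1 h at 37 °C. It was stopped with H2SO4, decarboxylated for 15 min at 60 °C, developed with creatine/α-naphthol, and read at A520.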

For assay [5] the target is unchanged. The assay can be described thus: Inhibition of in vitro ALS activity in first leaf of the plant grew out Zea mays (maize) seedlings measured at 520 OD/ mg of protein/hr at 100 ug/L at 37 degC. Put shortly:
as §1

The target is the same in assay [6]. The assay can be described thus: Inhibition of in vitro ALS activity of Zea mays (maize) at 200 ug/L at 37 degC. Put shortly:
as §2

T1 sequence (Q41768 whole entry, looked up): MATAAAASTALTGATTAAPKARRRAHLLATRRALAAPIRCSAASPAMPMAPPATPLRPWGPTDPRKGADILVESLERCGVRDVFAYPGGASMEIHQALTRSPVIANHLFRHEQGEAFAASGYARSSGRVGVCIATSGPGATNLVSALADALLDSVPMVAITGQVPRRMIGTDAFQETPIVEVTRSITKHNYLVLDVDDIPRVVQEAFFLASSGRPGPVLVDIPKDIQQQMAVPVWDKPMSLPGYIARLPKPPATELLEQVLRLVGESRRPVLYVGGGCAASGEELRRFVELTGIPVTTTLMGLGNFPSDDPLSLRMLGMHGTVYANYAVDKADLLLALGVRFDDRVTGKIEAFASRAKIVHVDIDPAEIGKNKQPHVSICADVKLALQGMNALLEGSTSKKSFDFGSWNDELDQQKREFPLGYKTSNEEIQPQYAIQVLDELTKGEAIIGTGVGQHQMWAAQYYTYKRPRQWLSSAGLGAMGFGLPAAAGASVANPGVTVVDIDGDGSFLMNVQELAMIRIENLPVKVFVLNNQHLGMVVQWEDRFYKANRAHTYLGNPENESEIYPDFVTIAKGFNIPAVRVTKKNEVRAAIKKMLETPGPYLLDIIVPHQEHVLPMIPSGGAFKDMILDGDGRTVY
T1 sequence (Q41769 whole entry, looked up): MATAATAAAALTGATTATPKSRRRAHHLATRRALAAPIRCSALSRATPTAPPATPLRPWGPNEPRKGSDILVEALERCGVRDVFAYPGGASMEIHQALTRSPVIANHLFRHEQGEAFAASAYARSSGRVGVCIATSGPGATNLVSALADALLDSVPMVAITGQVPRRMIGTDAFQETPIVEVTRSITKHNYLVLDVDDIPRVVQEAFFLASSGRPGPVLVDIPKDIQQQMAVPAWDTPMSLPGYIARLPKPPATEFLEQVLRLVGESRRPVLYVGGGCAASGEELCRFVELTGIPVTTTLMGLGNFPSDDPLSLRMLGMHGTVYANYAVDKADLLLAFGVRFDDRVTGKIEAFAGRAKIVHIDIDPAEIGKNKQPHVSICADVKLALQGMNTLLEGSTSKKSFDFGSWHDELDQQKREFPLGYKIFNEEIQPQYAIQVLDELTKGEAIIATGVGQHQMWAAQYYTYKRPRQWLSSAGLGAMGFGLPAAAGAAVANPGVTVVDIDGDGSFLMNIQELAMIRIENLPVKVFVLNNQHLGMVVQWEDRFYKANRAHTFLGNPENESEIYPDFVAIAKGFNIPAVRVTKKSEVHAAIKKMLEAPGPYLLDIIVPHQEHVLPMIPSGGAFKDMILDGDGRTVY

Take `CCc1cnc(C2=N[C@](C)(C(C)C)C(=O)N2)c(C(=O)O)c1`: the OD in assay [1] came to 0.97 h⁻¹; in assay [2], 1.56 h⁻¹; in assay [3], 3.39 h⁻¹; in assay [5], 7.14 h⁻¹. Further, the inhibition result in assay [4] is “Active”. The inhibition in assay [6] came out at 28.9%.

Take `CCc1cnc(C2=NC(C)(C(C)C)C(=O)N2)c(C(=O)O)c1` (racemic): the OD in assay [1] came out at 1.9 h⁻¹; in assay [2], 2.26 h⁻¹; in assay [3], 4.41 h⁻¹; in assay [5] it was 7.6 h⁻¹. In addition, the inhibition result in assay [4] is “Active”. Besides, in assay [6], the inhibition was determined as 19.8%.

For `CCc1cnc(C2=N[C@@](C)(C(C)C)C(=O)N2)c(C(=O)O)c1`, the OD in assay [1] was 2.06 h⁻¹; in assay [2], 3.18 h⁻¹; in assay [3], 6.34 h⁻¹; in assay [5], 7.96 h⁻¹. In addition, the inhibition entry in assay [4] is “Active”. Also, in assay [6], the inhibition stood at 3.8%.
